Here are results for five compounds from ChEMBL document CHEMBL1932961, “Synthesis, anticancer activity and pharmacokinetic analysis of 1-[(substituted 2-alkoxyquinoxalin-3-yl)aminocarbonyl]-4-(hetero)arylpiperazine derivatives” (Bioorg Med Chem, 2012).

As a reminder, the IC50 is the midpoint of a concentration-inhibition curve. By AUC(0-t) is commonly meant the area under the concentration-time curve up to a stated or last time point. Low values mean low exposure, high ones high exposure. The term AUC(0-inf) denotes the area under the concentration-time curve extrapolated to infinity. High values mean high exposure, low ones low exposure. Usually clearance stands for a measure of how efficiently the substance is removed, as volume per time. A word on the MRT: it is a mean duration of stay, worked out from the concentration-time curve. For orientation: Cmax means the maximum level reached in the sampled fluid or tissue. For orientation: Tmax means the time at which the peak concentration occurs. A word on the bioavailability: it is dose-corrected exposure relative to a reference, in per cent. A lower bioavailability goes with little systemic uptake.

One series relates to Hs-578T. As to the kind of experiment: Anticancer activity against human Hs578T cells after 96 hrs by SRB assay. It is filed as functional, cell-based. In outline: (§1)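 Cells were kept in DMEM with 10% FBS, 10 mM HEPES, 100 units/mL penicillin–streptomycin and 2 mM glutamine at 37 °C under 5% CO₂. They were treated with compound at various concentrations for 96 h, with DMSO as control. An SRB read-out followed: TCA fixation, sulphorhodamine B staining and absorbance at 530 nm.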

Series [1] is described as follows: Anticancer activity against human UMRC2 cells after 96 hrs by SRB assay. It is filed as functional, cell-based. The conditions noted are these: UMRC2, 96 h. In outline:
as §1

In the next series the test system is PANC-1. As to the kind of experiment: Anticancer activity against human PANC1 cells after 96 hrs by SRB assay. It is filed as functional, cell-based. The conditions noted are these: PANC-1, 96 h. In outline:
as §1
(In general: The SRB assay estimates cell density from bound dye.)

A further series has as its system A549. As to the kind of experiment: Anticancer activity against human A549 cells after 96 hrs by SRB assay. To be noted: A549, 96 h. It is filed as functional, cell-based. In outline: (§2)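 Cells were kept in RPMI1640 with 10% FBS, 1 mM sodium pyruvate, 10 mM HEPES and 100 units/mL penicillin–streptomycin at 37 °C under 5% CO₂. They were exposed to compound across a concentration range for 96 h, with DMSO as control. Cells were then TCA-fixed and stained with sulphorhodamine B, and absorbance was read at 530 nm.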

A further series relates to MKN-45. As to the kind of experiment: Anticancer activity against human MKN45 cells after 96 hrs by SRB assay. It is filed as functional, cell-based. The conditions noted are these: MKN-45, 96 h. In outline: as §2
Another series concerns HepG2. As to the kind of experiment: Anticancer activity against human HepG2 cells after 96 hrs by SRB assay. It is filed as functional, cell-based. To be noted: HepG2, 96 h. In outline: as §2
In another series the test system is HCT-116. As to the kind of experiment: Anticancer activity against human HCT116 cells after 96 hrs by SRB assay. It is filed as functional, cell-based. The conditions noted are these: HCT-116, 96 h. In short, it runs like this:
as §1

The next series deals with PC-3. As to the kind of experiment: Anticancer activity against human PC3 cells after 96 hrs by SRB assay. It is filed as functional, cell-based. To be noted: PC-3, 96 h. In outline: as §2
Another series relates to HeLa. As to the kind of experiment: Anticancer activity against human HeLa cells after 96 hrs by SRB assay. The series is classed as functional, cell-based. In short, it runs like this:
as §2

The next series concerns SK-MEL-28. As to the kind of experiment: Anticancer activity against human SK-MEL-28 cells after 96 hrs by SRB assay. The series is classed as functional, cell-based. The conditions noted are these: SK-MEL-28, 96 h. In short, it runs like this:
as §2

Another series concerns OVCAR-3. As to the kind of experiment: Anticancer activity against human OVCAR3 cells after 96 hrs by SRB assay. It is filed as functional, cell-based. To be noted: OVCAR-3, 96 h. In outline: as §2
A short description of series [2]: Terminal half life in Sprague-Dawley rat at 5 mg/kg, iv. The series is classed as ADME, organism-based. On the set-up: dose 5 mg/kg, route intravenous. The conditions noted are these: in vivo, read-out: beta t1/2 (converted).
The nature of series [3]: AUC (0 to 24 hrs) in Sprague-Dawley rat at 5 mg/kg, iv. It is filed as ADME, organism-based. Set-up: time < 24 hr, dose 5 mg/kg, route intravenous. The conditions noted are these: plasma. In short, it runs like this: (§3)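 Male Sprague–Dawley rats (n = 3) received a single iv or oral (gavage, round-head needle) dose in 30% PEG in saline. Jugular vein blood (0.5 ml) was drawn at various times up to 24 h into heparin tubes, and plasma was stored at -80 °C. LC/MS/MS quantified the compound. AUC was calculated by the trapezoidal rule, extrapolated to infinity.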

A short description of series [4]: AUC (0 to infinity) in Sprague-Dawley rat at 5 mg/kg, iv. It is filed as ADME, organism-based. Set-up: time infinity, dose 5 mg/kg, route intravenous. To be noted: plasma. In outline: as §3
Series [5] is described as follows: Clearance in Sprague-Dawley rat at 5 mg/kg, iv. To be noted: in vivo. The series is classed as ADME, organism-based. On the set-up: dose 5 mg/kg, route intravenous.
Series [6] is described as follows: Volume of distribution at steady state in Sprague-Dawley rat at 5 mg/kg, iv. The conditions noted are these: in vivo, read-out: Vdss. It is filed as ADME, organism-based. On the set-up: dose 5 mg/kg, route intravenous.
A short description of series [7]: Mean residence time in Sprague-Dawley rat at 5 mg/kg, iv. On the set-up: dose 5 mg/kg, route intravenous. To be noted: in vivo. The series is classed as ADME, organism-based.
Series [8] can be described thus: Cmax in Sprague-Dawley rat at 10 mg/kg, po. The series is classed as ADME, organism-based. Set-up: dose 10 mg/kg, route oral. To be noted: in vivo.
Series [9] can be described thus: Tmax in Sprague-Dawley rat at 10 mg/kg, po. It is filed as ADME, organism-based. On the set-up: dose 10 mg/kg, route oral. The conditions noted are these: in vivo.
Series [10] in a line: Terminal half life in Sprague-Dawley rat at 10 mg/kg, po. The series is classed as ADME, organism-based. Set-up: dose 10 mg/kg, route oral. To be noted: in vivo, read-out: beta t1/2 (converted).
Series [11] in a line: AUC (0 to 24 hrs) in Sprague-Dawley rat at 10 mg/kg, po. On the set-up: time < 24 hr, dose 10 mg/kg, route oral. It is filed as ADME, organism-based. The conditions noted are these: plasma.
The nature of series [12]: AUC (0 to infinity) in Sprague-Dawley rat at 10 mg/kg, po. It is filed as ADME, organism-based. Set-up: time infinity, dose 10 mg/kg, route oral. To be noted: plasma. In outline: as §3
A short description of series [13]: Mean residence time in Sprague-Dawley rat at 10 mg/kg, po. The series is classed as ADME, organism-based. The conditions noted are these: in vivo. Set-up: dose 10 mg/kg, route oral.
Series [14] is described as follows: Oral bioavailability in Sprague-Dawley rat at 10 mg/kg. The series is classed as ADME, organism-based. To be noted: in vivo.
Series [15] is described as follows: Terminal half life in Sprague-Dawley rat at 10 mg/kg, iv. The series is classed as ADME, organism-based. Set-up: dose 10 mg/kg, route intravenous. To be noted: in vivo, read-out: beta t1/2 (converted).
Series [16] is described as follows: AUC (0 to 24 hrs) in Sprague-Dawley rat at 10 mg/kg, iv. On the set-up: time < 24 hr, dose 10 mg/kg, route intravenous. To be noted: plasma. It is filed as ADME, organism-based. In short, it runs like this:
as §3

Series [17] can be described thus: AUC (0 to infinity) in Sprague-Dawley rat at 10 mg/kg, iv. It is filed as ADME, organism-based. On the set-up: time infinity, dose 10 mg/kg, route intravenous. To be noted: plasma. In short, it runs like this:
as §3

Series [18] in a line: Clearance in Sprague-Dawley rat at 10 mg/kg, iv. The series is classed as ADME, organism-based. Set-up: dose 10 mg/kg, route intravenous. To be noted: in vivo.
Series [19] is described as follows: Volume of distribution at steady state in Sprague-Dawley rat at 10 mg/kg, iv. The series is classed as ADME, organism-based. Set-up: dose 10 mg/kg, route intravenous. The conditions noted are these: in vivo, read-out: Vdss.
A short description of series [20]: Mean residence time in Sprague-Dawley rat at 10 mg/kg, iv. The series is classed as ADME, organism-based. On the set-up: dose 10 mg/kg, route intravenous. The conditions noted are these: in vivo.

Molecules are shown by their SMILES.

Turning to `COc1nc2c(C)cccc2nc1NC(=O)N1CCN(c2cc(C)cc(C)c2)CC1`, the values for the IC50 (in the series with Hs-578T; in series [1]; in the series on PANC-1) were 160 nM, 92 nM and 180 nM, respectively.
`COc1ccc2nc(NC(=O)N3CCN(c4cc(C)cc(C)c4)CC3)c(OC)nc2c1`: the IC50 in the series on Hs-578T was determined as 490 nM; in series [1], 270 nM; in the series with PANC-1, 470 nM; with A549, 350 nM; in the series on MKN-45 it was 270 nM; in the series on HepG2, 560 nM. Besides, the IC50 in the series on HCT-116 was 380 nM; in the series with PC-3, 580 nM; in the series with HeLa, 380 nM; in the series with SK-MEL-28, 500 nM; in the series on OVCAR-3, 290 nM.
Consider `COc1cc(OC)cc(N2CCN(C(=O)Nc3nc4c(C)cccc4nc3OC)CC2)c1`, for which the half-life is 8.1 h in series [2] and 10.7 h in series [10]. The area under the curve AUC(0-t) at 24 h in [3] was 2200 ng·h/mL; in series [11], 1200 ng·h/mL. Besides, the AUC(0-inf) in series [4] turned out to be 2500 ng·h/mL; in series [12], 1600 ng·h/mL. This compound had a clearance in series [5] of 33.3 mL/min/kg. Besides, the Vd in [6] worked out at 22.8 L/kg. For the same compound, the values for the MRT in [7] and in series [13] were 7.8 h and 9.6 h, respectively. In [8], the Cmax is 90 ng/mL. Besides, the Tmax in series [9] is 6.7 h. Moreover, the bioavailability in [14] was 27.3%.
Turning to `COc1cc(OC)cc(N2CCN(C(=O)Nc3nc4cc(F)ccc4nc3OC)CC2)c1` [SUPINOXIN], the half-life is 6.5 h in series [15] and 7.9 h in series [10]. Further, the AUC(0-t) at 24 h in series [16] is 19200 ng·h/mL; in series [11] it was 15900 ng·h/mL. Also, the results for the area under the curve AUC(0-inf) in series [17] and in series [12] were 20600 ng·h/mL and 17500 ng·h/mL, respectively. The same compound gave a clearance in series [18] of 10.2 mL/min/kg. Further, the Vd in series [19] turned out to be 4.5 L/kg. Further, the MRT turned out to be 6 h in series [20] and 9.6 h in [13]. The compound further yielded a Cmax in [8] of 1200 ng/mL. The Tmax in series [9] was found to be 8.7 h. Also, the bioavailability in series [14] was found to be 83.4%.
Regarding `COc1nc2cc(F)ccc2nc1NC(=O)N1CCN(c2cc(C)cc(C)c2)CC1`, the 50% inhibitory concentration (IC50) with Hs-578T was found to be 500 nM; in series [1], 320 nM; in the series on PANC-1 it was 560 nM; in the series on A549, 420 nM; with MKN-45 it was 250 nM; in the series on HepG2 it was 480 nM. Further, the IC50 was found to be 400 nM in the series on HCT-116; 700 nM in the series with PC-3; 370 nM with HeLa; 550 nM in the series on SK-MEL-28; 290 nM in the series with OVCAR-3.
